Beta cell apopt = blocks beta cell apoptosis | INS-1E cytokine-induced death, ATP luminescence, 48 h; percent of positive-control rescue, neutral wells zero | protection from apoptosis, % (test concentration not listed) | actives 0.8% (n = 300,000);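 active = Every replicate reaches about 75%, or at least half do and their mean reaches it too, limit read from the data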;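 also: 0% = cytokine-treated negative control wells and 100% = positive control rescue; higher means more ATP so stronger rescue from cytokine killing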
ANO1 block = mouse TMEM16A channel inhibition, primary screen; Q8BHY3; HEK293 TMEM16A/YFP iodide influx fluorescence, ionomycin; normalized B-score (activity score, 25-100; higher = stronger inhibition) at 10 µM; actives 1.2% (n = 310,000); AID 588511;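 active = ratio plate-corrected score three or more library SD toward inhibition, starting fluorescence score within five deviations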;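 also: score derived from kinetic fluorescence span divided by baseline fluorescence per well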
CSC inhib = cancer stem cell inhibition; AID 2717; cancer stem cell-like cells viability, luminescence; inhibition, % at 7.5 µM; actives 1.1% (n = 300,000); in the data active = inhibition above about 75%; tested in HMLE shEcad cells
TMEM16A act = mouse TMEM16A channel activation, primary screen. HEK293 TMEM16A/YFP-H148Q/I152L, iodide quench fluorescence; stronger effect = lower value. actives 0.3% (n = 340,000). AID 623877. B-score at 10 µM. Q8BHY3;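 active = fluorescence-ratio B-score plate-corrected deviation score at least 3 library SD below zero, with starting fluorescence score within 5 deviations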;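 also: channel opened by trigger with iodide after compound preincubation; score built on the fluorescence ratio of max minus min over baseline; more negative score means more quench and so TMEM16A activation or potentiation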
MC4R ag barr = activates human MC4R beta-arrestin recruitment | P32245 | U2OS MC4R beta-arrestin complementation, luminescence; percent of melanotan II response, DMSO zero | activation, % at 8.9 µM | actives 0.98% (n = 360,000);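 active = activation above a per-plate cutoff, the mean activation of sample wells on that plate plus 3 SD, cut at about 8% in these data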
Target sequence (P32245 whole entry, looked up): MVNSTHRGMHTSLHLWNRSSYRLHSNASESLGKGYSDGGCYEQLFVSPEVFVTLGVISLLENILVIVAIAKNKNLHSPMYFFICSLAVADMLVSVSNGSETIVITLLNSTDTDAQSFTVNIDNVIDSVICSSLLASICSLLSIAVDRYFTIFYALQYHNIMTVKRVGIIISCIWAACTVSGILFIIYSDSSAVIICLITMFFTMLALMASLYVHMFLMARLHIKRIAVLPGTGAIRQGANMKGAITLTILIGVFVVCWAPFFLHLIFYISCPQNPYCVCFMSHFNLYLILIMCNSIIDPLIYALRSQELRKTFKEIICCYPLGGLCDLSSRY
MC4R antagonist = antagonists of human melanocortin 4 receptor (MC4R); P32245; MC4R-expressing cells, MTII-stimulated cAMP, LANCE TR-FRET; inhibition, % at 6.5 µM; actives 0.48% (n = 360,000); AID 540295;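 active = inhibition above its plate's cutoff, the mean of tested wells on that plate plus 3 SD, cut at about 29% in these data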;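 also: 0% = Melanotan II alone and 100% = Melanotan II plus saturating MCL0020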
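Test system: U2OS cells stably expressing human melanocortin 4 receptor (MC4R); also added: Melanotan II challenge; compound: 6.5 µM single dose; timing: 30-min compound preincubation, 1-h Melanotan II challenge, 1-h detection, room temperature; signal: Eu-cAMP/anti-cAMP TR-FRET, emission 671 nm; repeats: one well per compound, no replicates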
An asterisk follows results filed as active; i = inactive; . = no result given. An excerpt weighted towards active compounds, which were near 3.8% of everything screened.

SMILES | Beta cell apopt | ANO1 block | CSC inhib | TMEM16A act | MC4R ag barr | MC4R antagonist
Cc1ccc(S(=O)(=O)NC(=O)c2ccc(F)cc2)c(C)c1 | -3 | i | -9 | i | -4 | 5
O=C(c1cccc(C(F)(F)F)c1)N1CCC(O)(CS(=O)(=O)Cc2ccc(Cl)cc2)CC1 | -3 | i | -11 | i | -2 | 4
Cc1nc(Nc2ccc3c(c2)OCO3)c2oc3ccccc3c2n1 | 7 | i | 26 | i | -1 | -2
CC(CC(=O)Nc1ncc([N+](=O)[O-])s1)c1ccccc1 (stereo unspecified) | 41 | 100* | 23 | i | 2 | 2
O=C1C=C(Nc2ccccc2O)c2ccccc2C1=O | 113* | i | 99* | i | -5 | -22
O=C(NCc1ccccc1Cl)c1ccc(S(=O)(=O)Nc2cccc(C(F)(F)F)c2)cc1 | . | 100* | 38 | i | 2 | -4
Cc1ccccc1N1CCN(C2CCCN(C(=O)CCN3CCCCC3=O)C2)CC1 (stereo unspecified) | -1 | i | -2 | i | -1 | 7
CC(C)Cc1ccc(C(C)C(N)=NCCc2ccccc2)cc1 (stereo unspecified) | 11 | i | 59 | i | 0 | 9
CC(=O)Nc1ccc(NC(=O)C(C)OC(=O)c2ccccc2NS(=O)(=O)c2cccs2)cc1 (stereo unspecified) | -1 | i | 1 | i | 2 | 20
CC1(c2ccc(OC(F)F)cc2)NC(=O)N(/N=C/c2c(O)ccc3ccccc23)C1=O (stereo unspecified) | . | i | 31 | -4.7* | 4 | 3
Cc1nnc2n(C3CCCCC3)c(=O)c3c4c(sc3n12)COC(C)(C)C4 | 4 | i | 6 | -15* | 0 | 6
Cc1ccccc1CSc1ccc(S(=O)(=O)N2CCCC2)cn1 | -12 | . | 7 | i | 0 | 9
O=C1NC2(CCCCC2)CO1 | . | i | 22 | i | 0 | 12
CN(C)CCNc1ccc2ncn3c4ccc(O)cc4c(=O)c1c23 | . | . | . | i | -1 | -28
COc1ccc(CCNC(=O)CSc2cn(Cc3cccc(C)c3)c3ccccc23)cc1OC | -1 | i | 11 | i | 0 | 13
O=S(=O)(c1ccc(Cl)cc1)N1CCCC1c1nc(-c2ccc(Cl)cc2)no1 (stereo unspecified) | -2 | i | 14 | i | -1 | 8
Cn1c(SCc2ccccc2C#N)nc2ccccc2c1=O | 4 | i | 16 | i | 2 | 10
N=c1c2c(n(Cc3ccc(Br)cc3)c3c1CCC3)CCCC2 | 115* | i | 13 | i | -1 | 6
COc1ccc(/C=C(/C(=O)c2cccs2)N2C=CC=CC2=C(C#N)C#N)cc1 | . | . | . | -5* | -3 | 8
c1ccc(Cn2ccnc2C2OCCO2)cc1 | . | . | . | . | -1 | -7
CCc1cccc(C)c1NC(=O)COC(=O)c1c2c(nc3ccccc13)/C(=C\c1cccs1)CCC2 | 13 | i | 33 | i | 1 | 20
O=C(/C=C/c1ccc(O)cc1)c1ccc(NC2=C(N3CCCCC3)C(=O)c3ccccc3C2=O)cc1 | 10 | i | 90* | i | 0 | 8
CC1=NN(c2nc(-c3ccc(F)cc3)cs2)C(=O)C1 | -9 | i | 86* | i | -1 | 7
Cc1[nH]c(C)c(S(=O)(=O)NCCc2ccc(S(N)(=O)=O)cc2)c1C(=O)N1CCCC1 | -5 | i | -7 | i | -3 | -4
CCc1ccc2c(c1)C(=O)CCC2 | . | . | . | i | -1 | 2
SMILES | Beta cell apopt | ANO1 block | CSC inhib | TMEM16A act | MC4R ag barr | MC4R antagonist
CCCCC[C@@H]1C=C(C(=O)O)[C@H](c2ccc(Cl)c(Cl)c2)N1S(=O)(=O)c1ccc(C)cc1 | -1 | . | 98* | . | 2 | 2
C/C(=N\Nc1nc(-c2ccccn2)nc2ccccc12)c1ccc(F)cc1 | 87* | i | 82* | i | 0 | 0
Cc1ccc(F)c(NC(=O)/C(C#N)=C(\O)c2ccc(C(C)(C)C)cc2)c1 | -2 | 25* | 79* | i | -2 | -7
COc1ccc(C(=O)Oc2ccc3oc(=O)sc3c2)cc1 | -10 | i | -3 | i | 13* | -5
CC(C)C[C@@H](CC#N)N1CCN(Cc2ccccc2)CCC1=O | 1 | i | 18 | i | 0 | -2
CC1=NN(c2nc(-c3ccc(Cl)cc3)cs2)C(=O)C1 | -5 | i | 123* | i | -1 | 0
CC(Oc1ccc(F)cc1)C(=O)Nc1ccccc1N1CCCCC1 (stereo unspecified) | 2 | i | 21 | -21* | -2 | 12
CCOC(=O)c1nn(-c2ccc(F)cc2)c(-c2ccccc2)c1C(=O)c1ccccc1 | 24 | i | 78* | i | 0 | 18
Nc1c(-c2cccs2)cnn1-c1nc(-c2ccc(F)cc2)cs1 | 4 | i | 5 | i | 9.6* | -1
Cc1cc(NC(=O)CSc2nnc(-c3ccncc3)n2C)n(-c2ccccc2)n1 | 0 | i | -14 | -4.9* | -1 | 3
Cc1ccc(-c2noc(CCCC(=O)Nc3cccnc3)n2)cc1 | 6 | 25* | 5 | i | -1 | -5
O=C(O)c1ccccc1C(=O)Nc1c(-c2ccccc2)nc2ccccn12 | . | i | -14 | i | -1 | -1
CCC1CCCCN1CCCNC(=O)c1ccc2c(c1)N(Cc1ccc(F)cc1)C(=O)c1ccccc1S2=O (stereo unspecified) | -1 | i | 25 | i | 1 | 8
O=C(NC(c1ccccc1)c1cc(Cl)c2cccnc2c1O)c1cccnc1 (stereo unspecified) | 81* | i | 102* | . | . | .
O=C(CSc1ccccn1)N1CCN(c2ccccc2)CC1 | 0 | i | 1 | i | 2 | 0
C=CCn1c(SCC(=O)Nc2ccc3c(c2)OCCO3)nc2cc(C(=O)O)ccc2c1=O | -2 | . | -19 | i | 0 | -9
CCCCNC(=O)O[C@@H]1C[C@H]2CCCC(=O)N3CC[C@@H](C1)[C@@H]23 | 1 | i | -14 | i | 0 | 5
Cc1cccc(Sc2c(C=O)c3ccccc3n2C)c1 | -8 | 25* | 15 | i | 0 | 3
COc1ccc(-c2sc3cc4c(cc3c2-c2ccc(OCCN3CCOCC3)cc2)OCO4)cc1 | 8 | . | 125* | . | 1 | -4
COc1cc2ccccc2cc1C(=O)N(CCN(C)C)c1nc2c(F)cc(F)cc2s1 | 0 | 25* | 5 | i | -3 | -3
